Results taken from ChEMBL document CHEMBL4610039, “Design, synthesis and apoptosis-related antiproliferative activities of chelidonine derivatives” (Bioorg Med Chem Lett, 2020).
Active and inactive are the calls of the source. No cut-off for these calls is given here.

Experiments:
K562 [1] = assay: Induction of cell cycle arrest in human K562 cells assessed as accumulation at G1 phase at 0.55 uM after 72 hrs by propidium iodide staining based flow cytometry (reference value: 56.13%); format: functional
Procedure, shortened: (§1)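 For cell cycle, K562 cells were treated 72 h at 0, 0.55, 1.10 or 2.20 μM, with a solvent control. Cells were stained with PI and G1, S and G2/M fractions determined by flow cytometry.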

K562 [2] = assay: Induction of cell cycle arrest in human K562 cells assessed as accumulation at G2/M phase at 0.55 uM after 72 hrs by propidium iodide staining based flow cytometry (reference value: 8.19%); format: functional; procedure, shortened: as §1
K562 [3] = assay: Induction of cell cycle arrest in human K562 cells assessed as accumulation at G1 phase at 2.20 uM after 72 hrs by propidium iodide staining based flow cytometry (reference value: 56.13%); format: functional; procedure, shortened: as §1
K562 [4] = assay: Induction of cell cycle arrest in human K562 cells assessed as accumulation at G2/M phase at 2.20 uM after 72 hrs by propidium iodide staining based flow cytometry (reference value: 8.19%); format: functional; procedure, shortened: as §1
K562 [5] = assay: Induction of morphological changes in human K562 cells assessed as chromatin aggregation at 0.55 to 2.20 uM after 48 hrs by Hoechst 33258 staining based fluorescence microscopic analysis; format: functional, cell-based
Procedure, shortened: (§2)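 After 48 h exposure at 0, 0.55, 1.10 or 2.20 μM, K562 cells were stained with Hoechst 33258. Nuclear morphology, including chromatin aggregation and nuclear rupture, was examined by fluorescence microscopy.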

K562 [6] = assay: Induction of morphological changes in human K562 cells assessed as nuclear rupture at 0.55 to 2.20 uM after 48 hrs by Hoechst 33258 staining based fluorescence microscopic analysis; format: functional, cell-based; procedure, shortened: as §2
K562 [7] = assay: Induction of apoptosis in human K562 cells assessed as viable cells at 0.55 uM after 48 hrs by annexin V-FITC/propidium iodide staining based flow cytometry (reference value: 96.26%); format: functional; conditions: K562, 48 h, read-out: Activity
K562 [8] = assay: Induction of apoptosis in human K562 cells assessed as viable cells at 1.10 uM after 48 hrs by annexin V-FITC/propidium iodide staining based flow cytometry (reference value: 96.26%); format: functional; conditions: K562, 48 h, read-out: Activity
K562 [9] = assay: Induction of apoptosis in human K562 cells assessed as early apoptotic cells at 2.20 uM after 48 hrs by annexin V-FITC/propidium iodide staining based flow cytometry (reference value: 2.23%); format: functional
K562 [10] = assay: Induction of mitochondrial membrane potential loss in human K562 cells assessed as cell population with intact mitochondrial membrane potential at 0.55 uM after 48 hrs by JC1 staining-based flow cytometry analysis (reference value: 92.94%); format: functional
K562 [11] = assay: Induction of apoptosis in human K562 cells assessed as reduction in bcl-xl protein expression after 24 hrs by chemiluminescence based protein array analysis; format: functional, cell-based
Procedure, shortened: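 K562 cells were treated for 24 h, then proteins were extracted and run on a human apoptosis protein array. Chemiluminescent signals were detected with a digital imaging system.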

CN1Cc2c(ccc3c2OCO3)[C@H]2[C@@H](OC(=O)CCCC(=O)OCC#CCOc3no[n+]([O-])c3S(=O)(=O)c3ccccc3)Cc3cc4c(cc3[C@H]21)OCO4
Activity (K562 [1]): 47.82% | Activity (K562 [2]): 10.28% | Activity (K562 [3]): 32.41% | Activity (K562 [4]): 7.87% | Activity (K562 [5]): Active | Activity (K562 [6]): Active | viability at 0.55 µM (K562 [7]): 88.3% | viability at 1.1 µM (K562 [8]): 80.5% | Activity (K562 [9]): 24.84% | Activity (K562 [10]): 80.71% | Activity (K562 [11]): Active
